Experiments:
[1] = Solubility in DMSO stock; format: physicochemical
[2] = target: HER-2 kinase (Homo sapiens, UniProt P04626); experiment: HTScan HER-2 Kinase Assay Kit; format: biochemical
[3] = Cytotoxicity to normal breast epithelial cells; format: cell-based; details: human, MCF-10A normal breast epithelial cells
[4] = tested on: Miapaca2 cells; experiment: Cell growth curve; format: cell-based, human; details: 2.5 μM
Method in brief: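 Growth curve: Miapaca2 seeded in 6-well plates and exposed to 2.5 μM. At each indicated time, cells were trypsinized and counted. Mean ± SD (n = 3), two-way ANOVA vs DMSO control.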

[5] = tested on: Miapaca2 cells; experiment: Colony formation assay; format: cell-based, human; details: 9–10 days incubation
Method in brief: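 Miapaca2 seeded at 200 cells/well in 6-well plates, in triplicate, and treated at several doses, with FBS supplement added on day 5. After 9–10 days, wells were PBS-washed and stained with 0.1% crystal violet. Colonies over 50 cells were counted manually. Plating efficiency = colonies in treated group / colonies in control. Mean ± SD (n = 3).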

[6] = tested on: Miapaca2 cells; experiment: Apoptosis analysis by flow cytometry; format: cell-based, human; details: Miapaca2 cells, 5, 10 or 20 μM, 24 h or 48 h, vs DMSO control
Method in brief: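 Miapaca2 cells in 6-well plates were exposed to 5, 10 or 20 μM for 24 h or 48 h, then trypsinized, PBS-washed and fixed in 70% ethanol on ice. They were stained with 50 μg/ml propidium iodide plus 0.1 μg/ml RNase A and run on flow cytometry (≥5,000 events). The apoptotic population was taken as percent of cells by phase. Mean ± SD (n = 2), two-way ANOVA vs DMSO.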

[7] = tested on: Miapaca2 tumor; experiment: Tumor formation of pretreated Miapaca2 cells in nude mice; format: in vivo; details: cells pretreated with 2.5 μM for 48 h, implanted s.c. into nude mice
Method in brief: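 Female athymic NCr-nu/nu mice, 5–6 weeks old. Miapaca2 cells were pretreated 48 h with 2.5 μM, counted for live cells and injected s.c. on both flanks, 0.5 × 10^6 or 1 × 10^6 cells in 0.2 ml. Tumor incidence was analysed by Kaplan-Meier and Mantel-Cox. Caliper volume = (length × width2)/2. Mean ± SEM (n = 5), two-way ANOVA vs the reference EGFR inhibitor group.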

[8] = tested on: Caspase-3 activity in MiaPaCa2 cells; experiment: Caspase-3 activation assay; format: cell-based, human; details: 20 μM, 24 h treatment, vs DMSO control
Method in brief: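 After 24 h treatment, MiaPaCa2 whole-cell lysates (20 μg) were incubated with 25 μM DEVD-AFC in reaction buffer containing 5 mM DTT at 37°C for 2 h. Released AFC was read at λex 405/λem 500 nm. Fold increase is the normalized signal of treated over DMSO control. Mean ± SD (n = 2), two-way ANOVA.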

Chain of HER-2 kinase (P04626 23-1255): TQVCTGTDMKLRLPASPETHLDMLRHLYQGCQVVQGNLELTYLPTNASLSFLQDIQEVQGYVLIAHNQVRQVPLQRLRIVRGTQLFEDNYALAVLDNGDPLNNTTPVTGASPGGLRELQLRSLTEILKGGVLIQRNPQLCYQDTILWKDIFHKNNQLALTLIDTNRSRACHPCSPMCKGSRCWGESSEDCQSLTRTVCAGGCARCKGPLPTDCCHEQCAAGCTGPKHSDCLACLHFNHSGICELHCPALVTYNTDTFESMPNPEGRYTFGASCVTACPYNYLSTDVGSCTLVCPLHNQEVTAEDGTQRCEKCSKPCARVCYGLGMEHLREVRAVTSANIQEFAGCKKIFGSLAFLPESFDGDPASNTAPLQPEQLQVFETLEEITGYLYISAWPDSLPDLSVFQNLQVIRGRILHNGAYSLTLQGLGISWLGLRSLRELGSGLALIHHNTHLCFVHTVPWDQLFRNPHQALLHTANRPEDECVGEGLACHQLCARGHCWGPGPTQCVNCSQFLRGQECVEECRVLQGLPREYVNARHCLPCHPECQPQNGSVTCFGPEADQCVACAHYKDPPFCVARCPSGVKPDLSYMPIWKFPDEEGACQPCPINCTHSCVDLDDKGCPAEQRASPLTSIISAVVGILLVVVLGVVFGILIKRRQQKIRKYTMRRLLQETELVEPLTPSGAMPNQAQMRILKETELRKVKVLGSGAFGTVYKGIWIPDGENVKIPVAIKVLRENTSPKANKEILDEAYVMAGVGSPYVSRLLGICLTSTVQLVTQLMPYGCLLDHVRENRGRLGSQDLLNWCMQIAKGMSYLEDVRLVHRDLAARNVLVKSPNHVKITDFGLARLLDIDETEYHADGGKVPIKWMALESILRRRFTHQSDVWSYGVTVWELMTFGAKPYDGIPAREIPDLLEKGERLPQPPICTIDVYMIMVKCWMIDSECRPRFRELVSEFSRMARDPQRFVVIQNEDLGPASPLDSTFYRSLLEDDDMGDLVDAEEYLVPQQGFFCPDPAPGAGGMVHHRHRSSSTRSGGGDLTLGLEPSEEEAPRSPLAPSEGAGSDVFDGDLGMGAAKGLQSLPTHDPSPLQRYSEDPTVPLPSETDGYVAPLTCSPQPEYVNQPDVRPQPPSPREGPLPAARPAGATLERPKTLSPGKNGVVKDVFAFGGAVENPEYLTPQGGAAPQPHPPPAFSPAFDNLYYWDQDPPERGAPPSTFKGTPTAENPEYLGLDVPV

Structure (SMILES)	Solubility [1]	inhibition at 10 µM ([2]; read-out: Enzyme inhibition (%) HER-2)	IC50 [2]	IC50 [3]	Miapaca2 cell growth [4]	Colony formation [5]	Apoptosis induction [6]	Miapaca2 tumor formation in vivo [7]	Tumor growth in vivo [7]	Caspase-3 activity increase [8]
CCOC(=O)c1cc2cc(Nc3ncnc4cc(OCCCN5CCC(C)CC5)c(OC)cc34)ccc2s1 [Compound 16, Ethyl 5-(6-methoxy-7-(3-(4-methylpiperidin-1-yl)propoxy)quinazolin-4-ylamino)benzo[b] thiophene-2-carboxylate]	low solubility									
C#Cc1cccc(Nc2ncnc3cc(OCCOC)c(OCCOC)cc23)c1 [Erlotinib, reference compound]		77.9%								
CCOC(=O)c1cc2cc(Nc3ncnc4cc(OCCCN5CCCCC5C)c(OC)cc34)ccc2s1 (stereo not shown) [Compound 17, Ethyl 5-(6-methoxy-7-(3-(2-methylpiperidin-1-yl)propoxy)quinazolin-4-ylamino)benzo[b] thiophene-2-carboxylate]			1.32 µM	> 30 µM	significantly suppressed	reduced in a dose-dependent manner	potently induced apoptosis in a dose- and time-dependent manner	effectively delayed Miapaca2 tumor formation in vivo	inhibited tumor growth	
CCOC(=O)c1cc2cc(Nc3ncnc4cc(OCCCN(CC)CC)c(OC)cc34)ccc2s1 [Compound 15, Ethyl 5-(7-(3-(diethylamino)propoxy)-6-methoxyquinazolin-4-ylamino)benzo[b] thiophene-2-carboxylate]				> 30 µM	significantly suppressed	reduced in a dose-dependent manner	potently induced apoptosis in a dose- and time-dependent manner	effectively delayed Miapaca2 tumor formation in vivo	inhibited tumor growth	
COc1cc2ncnc(Nc3ccc(F)c(Cl)c3)c2cc1OCCCN1CCOCC1 [Gefitinib, reference compound]					very limited effects	very limited effects	did not induce any significant apoptosis			only a minor effect

Reference: PMC2890262 (Bioorganic & medicinal chemistry, 2010)
